Screening results deposited in PubChem BioAssay by several laboratories.
Rows were chosen to be rich in hits. Some 3.7% of all compounds tested hit in one or more screens of this group.
OX1R antag-1: human HCRTR1 antagonism. O43613. actives 0.43% (n = 330,000). inhibition, % at 5 µM. CHO/OX1R cells, Fluo-8 calcium fluorescence, orexin A;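 active = inhibition above its plate's threshold, mean inhibition of all tested compounds on the plate plus 3 SD, cut at about 37% in these data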;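 also: 0% = orexin A challenge wells and 100% = SB-334867-A antagonist wells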
OX1R antag-2: OX1R (human) antagonism. O43613. OX1R-expressing cells, FRET antagonist read-out. inhibition, % at 6.6 µM. actives 1.8% (n = 330,000). AID 485270; in the data active = inhibition mostly above about 38%, no sharp cut-off; inactive = mostly below about 40%;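 also: 0% = agonist challenge alone and 100% = reference antagonist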
PGE2 EP2 inh: inhibitors of human EP2 prostaglandin E2 receptor. P43116. C6 glioma cells expressing human EP2, cAMP TR-FRET; cells stimulated with saturating PGE2. inhibition, % at 25 µM. actives 0.52% (n = 260,000);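 active = percent inhibition above 40 after rounding to a whole number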;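 also: rat C6 glioma host cells with rolipram phosphodiesterase inhibitor present; the protocol text gives 20 µM as final concentration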
Target sequence (P43116 whole entry, looked up): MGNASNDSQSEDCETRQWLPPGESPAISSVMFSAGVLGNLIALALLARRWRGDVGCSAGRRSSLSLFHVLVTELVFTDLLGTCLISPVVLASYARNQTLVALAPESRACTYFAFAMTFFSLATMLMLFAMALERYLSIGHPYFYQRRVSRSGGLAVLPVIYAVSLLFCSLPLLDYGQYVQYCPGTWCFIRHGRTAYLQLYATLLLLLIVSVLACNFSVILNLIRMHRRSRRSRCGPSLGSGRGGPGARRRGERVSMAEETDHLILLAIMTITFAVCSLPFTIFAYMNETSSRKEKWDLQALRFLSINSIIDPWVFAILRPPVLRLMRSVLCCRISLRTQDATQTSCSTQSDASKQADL
GPR7 antagonist: blocks human GPR7 receptor signaling. P48145. GPR7-expressing cells, fluorescence antagonist assay. inhibition, % at 4.4 µM. actives 1.1% (n = 290,000); in the data active = inhibition above about 16%, passing the limit was not always enough;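 also: cells stimulated with the agonist NPW; 0% = agonist with vehicle and 100% = vehicle without agonist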
EP2 modulator: EP2 receptor (human) modulation | actives 0.83% (n = 260,000) | AID 940 | induction, % at 25 µM | EP2-expressing cells, cAMP HTRF FRET, PGE2 co-stimulation;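 active = compounds whose cAMP rise, as percent of the full-agonist control response, exceeds 60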;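 also: rat C6 glioma line stably carrying human EP2 under a CMV promoter; the protocol text gives 20 µM as final concentration; 100% = response of wells given 1 µM PGE2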
CHO parental Ca: signal in parental CHO cells, OX1R antagonist counter-screen | parental CHO-K1, ATP-induced calcium, Fluo-8 fluorescence | actives 0.63% (n = 330,000) | inhibition, % at 5.6 µM;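 active = inhibition above that plate's mean sample inhibition plus 3 SD, cut at about 26% in these data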;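 also: 0% = ATP-challenged DMSO wells and 100% = DMSO wells without ATP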
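Material: parental CHO cells / Compound: single nominal dose of 5.6 µM per compound / Signal: Fluo-8 fluorescence / Replicates: singlicate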
* marks the source's active call; other numbers are inactive results; . = no result given.

SMILES	OX1R antag-1	OX1R antag-2	PGE2 EP2 inh	GPR7 antagonist	EP2 modulator	CHO parental Ca
O=C(CSc1nc2ncc(Cl)cc2[nH]1)c1c[nH]c2ccccc12	6	22	27	8	-38	16
O=C(NN=C1CCCCCCC1)c1ccc2ccccc2n1	-2	56*	8	0	-8	-18
C/C(=N/NC(=O)CNC(=O)Cc1ccccc1)c1ccco1	-19	9	10	-11	12	-8
O=C(c1cccc(F)c1)N1CCCC(C(=O)N2CCCCCC2)C1 (stereo unspecified)	-14	-9	.	-6	.	-16
C=CCN1C=CC(=C/C=C(/C#N)C(=O)OCC)C=C1	19	60*	8	-2	-1	11
O=C(c1cc(-c2ccccn2)nc2ccc(Br)cc12)N1CCN(S(=O)(=O)c2ccccc2)CC1	-40	13	13	10	17	-20
CCn1c2ccccc2c2cc(NC(C)=O)ccc21	-10	32	10	9	-33	-9
O=C(O)c1cc(-c2ccc(N3CCOCC3)cc2)nn1-c1ccc(F)cc1F	-4	22	10	-2	0	-3
N#CCSc1nccc(-c2cc(Cl)sc2Cl)n1	-4	30	13	0	45	-3
COc1cccc(NC(=O)CN(C)C(=O)CSc2nc3ccccc3s2)c1	9	54*	.	.	.	-7
Cc1cc(/C=C2\NC(=S)N(C)C2=O)ccc1N1CCCC1	72*	26	6	-8	2	53*
COC(=O)c1sc(NC(=O)c2ccc(Cn3cc(Cl)cn3)o2)c(C#N)c1C	-9	72*	11	9	-38	-21
O=C(COc1ccc(Cl)cc1)NCCNC(=O)c1cnccn1	10	14	.	-7	.	-2
COc1ccc(CN(C)S(=O)(=O)c2nnc(NC(=O)c3ccccc3OC)s2)cc1OC	-38	49*	.	-2	.	-30
COc1ccc(Br)cc1S(=O)(=O)n1nc(C)cc1C	-20	17	.	-12	.	-13
COCCCNC(=O)CN1C(=O)/C(=C/c2ccccc2C)Sc2ccccc21	-14	47	4	-14	17	-11
O=C(COC(=O)c1ccc(Br)o1)Nc1ncc([N+](=O)[O-])s1	12	41*	.	.	.	13
COc1ccc(N2CCN(CCNC(=O)C3CC(=O)N(C4CCCC4)C3)CC2)cc1 (stereo unspecified)	-9	7	8	-12	27	-14
COc1ccccc1-c1cc(C(=O)N2CCCC2)no1	-7	42	.	-13	.	-19
O=C1CSC2(CCN(CCCN3c4ccccc4Sc4ccc(Cl)cc43)CC2)N1	.	.	34	.	30	.
CC(=O)Nc1ccc(S(=O)(=O)c2ccc([N+](=O)[O-])cc2)cc1	-14	38	.	23	.	-9
Clc1ccc(-c2nc3ccccc3n2OCc2ccccc2)cc1	-26	10	2	-3	63*	-15
CCNc1ccc(C(=O)OCC(=O)NCc2ccc(C)cc2)cc1[N+](=O)[O-]	-23	21	13	-6	33	-16
COc1cccc(N2C(=O)C(c3ccccc3)=C(c3nc4ccccc4s3)C2NC(C)=O)c1 (stereo unspecified)	-6	53*	3	-8	23	-13
CCN1/C(=C/c2ccc3cc(OC)ccc3[n+]2CC)Sc2cc(NC(C)=O)ccc21	.	.	17	.	-9	.
SMILES	OX1R antag-1	OX1R antag-2	PGE2 EP2 inh	GPR7 antagonist	EP2 modulator	CHO parental Ca
COc1ccc(C(CNC(=O)c2ccco2)N2CCOCC2)cc1 (stereo unspecified)	-6	3	.	.	.	-17
Cc1cc(NC(=O)c2ccc(COc3ccccc3Cl)o2)no1	6	30	8	4	-19	53*
Nc1ncnc(Nc2ccccn2)c1[N+](=O)[O-]	-9	64*	7	-9	9	6
Cc1ccc(N=Nc2ccc(O)cc2)c(Br)c1	4	3	.	-3	.	56*
COc1ccc(Cl)cc1N(CC(=O)Nc1cccc(SC)c1)S(C)(=O)=O	-10	17	3	12	-53	-6
COc1ccc(Cl)cc1NC(=O)CN(c1ccccc1)S(=O)(=O)N(C)C	-12	53*	9	2	5	-24
COCCn1nnnc1C(c1ccc(OC)cc1OC)N1CCN(c2ccccc2F)CC1 (stereo unspecified)	-14	37	12	21*	13	-23
NC(=O)C1CCN(CC(=O)Nc2ccc(S(=O)(=O)N3CCOCC3)cc2)CC1	-2	10	.	-18	.	-6
Cc1ccc(-c2nc(C)sc2CC(=O)OCC(=O)Nc2ccc(F)c(Cl)c2)cc1	-22	8	.	.	.	-17
CC(=O)N(C)c1ccc(N=NC2C(=O)N(C(N)=S)N=C2C)cc1 (stereo unspecified)	-3	62*	.	-12	.	-5
COCCCn1c(=NC(=O)c2ccncc2)c(C#N)cc2c(=O)n3cccc(C)c3nc21	-15	41*	20	-8	27	-7
O=C(CSc1nc(C2CCCCC2)nc2ccccc12)N1CCCC1	-35	16	2	-2	15	-20
Cc1cccc(NC(=O)CSCC(=O)N2CCN(c3cccc(C(F)(F)F)c3)CC2)c1	20	30*	.	.	.	-24
O=C(CNC(=O)c1ccc(Br)cc1)NCC(=O)OCc1ccc(Cl)cc1	-31	2	6	-4	13	-23
[N-]=[N+]=CC(=O)C(c1ccccc1)(c1ccccc1)c1ccccc1	-27	5	8	-21	76*	-18
CCCCC(CC)C(=O)Oc1ccc(O)c(C(C)(C)C)c1 (stereo unspecified)	-29	18	4	30*	43	5
Cc1ncoc1C(=O)Nc1nccs1	-9	-2	6	-1	32	-3
COc1cccc(/C=N/Nc2nnc3c(n2)[nH]c2ccccc23)c1OC	2	45*	7	-7	-37	-13
O=C(NCCC1=CCCCC1)C1CCC(=O)N(Cc2ccc(Cl)cc2)C1 (stereo unspecified)	-10	0	.	-8	.	-25
O=c1[nH]c(CN2CCN(c3ncccn3)CC2)nc2c(Br)cc(Br)cc12	-13	17	5	-11	7	-13
Cc1ccccc1S(=O)(=O)Nc1nc2ccccc2nc1N1CCc2ccccc2C1	-34	10	12	-3	61*	-27
CCC(=O)Nc1ccc(S(=O)(=O)Nc2c(C)nc3nc[nH]n3c2=O)cc1	2	10	.	6	.	5
COc1ccc(C(=O)O)cc1NCc1cccnc1	-16	16	.	-4	.	-13
